Data: ChEMBL document CHEMBL2146441, “2,6-Disubstituted imidazo[2,1-b][1,3,4]thiadiazoles: search for anticancer agents” (2012)

Key:
Format in all cases: functional
T47D = experiment: Cytotoxicity against human T47D cells assessed as cell growth at 10^-7 M after 48 hrs by SRB assay; settings: read-out: Activity
CCRF-CEM = experiment: Cytotoxicity against human CCRF-CEM cells assessed as cell growth at 10^-4 M after 48 hrs by SRB assay; settings: read-out: Activity
Procedure, shortened: (§1)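 NCI-60 screen: lines kept in RPMI 1640 with 5% FBS, seeded at 5000–40,000 cells/well by doubling time, preincubated 24 h at 37 °C in 5% CO2. Time-zero plates TCA-fixed at drug addition. DMSO stocks diluted in medium, 48 h exposure. Fixation in cold TCA (final 10% adherent, 16% suspension), 0.4% SRB stain, solubilised in 10 mM Tris base, A515. Percent growth computed against control and time-zero.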

[1] = Cytotoxicity against human Hs 578T cells assessed as cell growth at 10^-7 M after 48 hrs by SRB assay; settings: read-out: Activity
Procedure, shortened: (§2)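 NCI-60 five-dose screen. Cells were grown in RPMI 1640 with 5% FBS and seeded at 5000–40,000 cells/well according to doubling time. They were pre-incubated 24 h at 37 °C in 5% CO₂, and time-zero (Tz) plates were TCA-fixed at drug addition. Five 10-fold dilutions of DMSO stock were applied for 48 h. Read-out was SRB staining, 515 nm absorbance, with percent growth calculated versus Tz and untreated control.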

OVCAR-3 = experiment: Cytotoxicity against human OVCAR3 cells assessed as cell growth at 10^-8 M after 48 hrs by SRB assay; settings: OVCAR-3, 48 h, read-out: Activity
OVCAR-8 = experiment: Cytotoxicity against human OVCAR8 cells assessed as cell growth at 10^-8 M after 48 hrs by SRB assay; settings: OVCAR-8, 48 h, read-out: Activity
NCI-H522 = experiment: Cytotoxicity against human NCI-H522 cells assessed as cell growth at 10^-5 M after 48 hrs by SRB assay; settings: NCI-H522, 48 h, read-out: Activity
NCI-H226 [2] = experiment: Growth inhibition of human NCI-H226 cells after 48 hrs by SRB assay; settings: NCI-H226, 48 h; for CC50: read-out: LC50 (the source's name)
Procedure, shortened: (§3)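 Adherent NCI-60 lines grown in RPMI 1640 with 5% FBS, seeded at 5000–40,000 cells/well, and preincubated 24 h at 37 °C, 5% CO2. Compound, stocked in DMSO, given either once at 10^-5 M or at five 10-fold dilutions for 48 h. Cells fixed with cold TCA (final 10%), stained with 0.4% SRB, and read at 515 nm. GI50 taken as 50% reduction in net protein increase versus time-zero and control plates.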

SF-539 = experiment: Cytotoxicity against human SF539 cells assessed as cell growth at 10^-5 M after 48 hrs by SRB assay; settings: SF-539, 48 h, read-out: Activity
TK-10 = experiment: Cytotoxicity against human TK10 cells assessed as cell growth at 10^-5 M after 48 hrs by SRB assay; settings: TK-10, 48 h, read-out: Activity
NCI-H226 [3] = experiment: Cytotoxicity against human NCI-H226 cells assessed as cell growth at 10^-7 M after 48 hrs by SRB assay; settings: NCI-H226, 48 h, read-out: Activity
A498 = experiment: Growth inhibition of human A498 cells after 48 hrs by SRB assay; settings: A498, 48 h
Procedure, shortened: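 Same 48 h NCI-60 five-dose SRB protocol. Adherent lines were fixed with cold TCA at 10% final; suspension lines such as CCRF-CEM were fixed with 16% final TCA. Stain was 0.4% SRB in 1% acetic acid for 10 min, solubilized in 10 mM Tris base and read at 515 nm. GI50 came from log concentration–growth curves, solving [(Ti−Tz)/(C−Tz)]×100 = 50.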

SF-268 = experiment: Cytotoxicity against human SF268 cells assessed as cell growth at 10^-5 M after 48 hrs by SRB assay; settings: SF-268, 48 h, read-out: Activity
HOP-92 = experiment: Cytotoxicity against human HOP92 cells assessed as cell growth at 10^-5 M after 48 hrs by SRB assay; settings: HOP-92, 48 h, read-out: Activity; procedure, shortened: as §2
MOLT-4 = experiment: Cytotoxicity against human MOLT4 cells assessed as cell growth at 10^-4 M after 48 hrs by SRB assay; settings: MOLT-4, 48 h, read-out: Activity
ACHN = experiment: Cytotoxicity against human ACHN cells assessed as cell growth at 10^-5 M after 48 hrs by SRB assay; settings: read-out: Activity; procedure, shortened: as §1
MCF7 = experiment: Cytotoxicity against human MCF7 cells assessed as cell growth at 10^-5 M after 48 hrs by SRB assay; settings: MCF7, 48 h, read-out: Activity
[4] = Cytotoxicity against human Hs 578T cells assessed as cell growth at 10^-8 M after 48 hrs by SRB assay; settings: read-out: Activity; procedure, shortened: as §2
SK-MEL-2 = experiment: Cytotoxicity against human SK-MEL-2 cells assessed as cell growth at 10^-7 M after 48 hrs by SRB assay; settings: SK-MEL-2, 48 h, read-out: Activity
Malme-3M = experiment: Cytotoxicity against human MALME-3M cells assessed as cell growth at 10^-4 M after 48 hrs by SRB assay; settings: read-out: Activity
U-251 = experiment: Cytotoxicity against human U251 cells assessed as cell growth at 10^-5 M after 48 hrs by SRB assay; settings: U-251, 48 h, read-out: Activity
SN12C [5] = experiment: Cytotoxicity against human SN12C cells assessed as cell growth at 10^-6 M after 48 hrs by SRB assay; settings: read-out: Activity
OVCAR-5 = experiment: Cytotoxicity against human OVCAR5 cells assessed as cell growth at 10^-7 M after 48 hrs by SRB assay; settings: OVCAR-5, 48 h, read-out: Activity
KM12 = experiment: Cytotoxicity against human KM12 cells assessed as cell growth at 10^-6 M after 48 hrs by SRB assay; settings: KM12, 48 h, read-out: Activity
SK-OV-3 = experiment: Growth inhibition of human SKOV3 cells after 48 hrs by SRB assay; settings: SK-OV-3, 48 h; for CC50: read-out: LC50 (the source's name); procedure, shortened: as §3
SN12C [6] = experiment: Growth inhibition of human SN12C cells after 48 hrs by SRB assay; settings: for CC50: read-out: LC50 (the source's name); procedure, shortened: as §3
SK-MEL-28 = experiment: Cytotoxicity against human SK-MEL-28 cells assessed as cell growth at 10^-6 M after 48 hrs by SRB assay; settings: SK-MEL-28, 48 h, read-out: Activity
UACC-62 = experiment: Growth inhibition of human UACC62 cells after 48 hrs by SRB assay; settings: UACC-62, 48 h; for CC50: read-out: LC50 (the source's name); procedure, shortened: as §3
OVCAR-4 = experiment: Cytotoxicity against human OVCAR4 cells assessed as cell growth at 10^-7 M after 48 hrs by SRB assay; settings: OVCAR-4, 48 h, read-out: Activity
SR = experiment: Cytotoxicity against human SR cells assessed as cell growth at 10^-6 M after 48 hrs by SRB assay; settings: read-out: Activity

| SMILES | growth at 0.1 µM (T47D) | growth at 100 µM (CCRF-CEM) | growth at 0.1 µM [1] | growth at 0.01 µM (OVCAR-3) | growth at 0.01 µM (OVCAR-8) | growth at 10 µM (NCI-H522) | GI50 (NCI-H226 [2]) | TGI (NCI-H226 [2]) | CC50 (NCI-H226 [2]) | growth at 10 µM (SF-539) | growth at 10 µM (TK-10) | growth at 0.1 µM (NCI-H226 [3]) | GI50 (A498) | LC50 (concentration giving 50% net cell kill) (A498) | TGI (A498) | growth at 10 µM (SF-268) | growth at 10 µM (HOP-92) | growth at 100 µM (MOLT-4) | growth at 10 µM (ACHN) | growth at 10 µM (MCF7) | other results |
| --- | --- | --- | --- | --- | --- | --- | --- | --- | --- | --- | --- | --- | --- | --- | --- | --- | --- | --- | --- | --- | --- |
| COc1ccc(-c2nn3cc(-c4ccc(O)cc4O)nc3s2)cc1 | 89% | 8% | 93% | 102% | 102% | 1% | 1.43 µM | 6.95 µM | > 100 µM | -82% | 7% | 88% | 0.365 µM | > 100 µM | 2.56 µM | 14% | -33% | -22% | 9% | 3% | growth at 0.01 µM [4]: 95%; growth at 0.1 µM (SK-MEL-2): 96%; growth at 100 µM (Malme-3M): -28%; growth at 10 µM (U-251): -41%; growth at 1 µM (SN12C [5]): 80%; growth at 0.1 µM (OVCAR-5): 90%; growth at 1 µM (KM12): 86%; GI50 (SK-OV-3): 1.7 µM; TGI (SK-OV-3): 3.62 µM; CC50 (SK-OV-3): 7.72 µM; GI50 (SN12C [6]): 2.58 µM; TGI (SN12C [6]): > 100 µM; CC50 (SN12C [6]): > 100 µM; growth at 1 µM (SK-MEL-28): 73%; GI50 (UACC-62): 3.47 µM; TGI (UACC-62): 17.7 µM; CC50 (UACC-62): 59.4 µM; growth at 0.1 µM (OVCAR-4): 88%; growth at 1 µM (SR): 72% |
| COc1ccc(-c2nn3cc(-c4cccc(N)c4)nc3s2)cc1 | 86% | 6% | 84% | 102% | 104% | 13% | 1.53 µM | 16.2 µM | 71.6 µM | -11% | 41% | 80% | 1.11 µM | 45.2 µM | 5.73 µM | 26% | -25% | 7% | 27% | 21% | growth at 0.01 µM [4]: 90%; growth at 0.1 µM (SK-MEL-2): 93%; growth at 100 µM (Malme-3M): -66%; growth at 10 µM (U-251): 44%; growth at 1 µM (SN12C [5]): 73%; growth at 0.1 µM (OVCAR-5): 103%; growth at 1 µM (KM12): 84%; GI50 (SK-OV-3): 2.72 µM; TGI (SK-OV-3): 10.8 µM; CC50 (SK-OV-3): 54.9 µM; GI50 (SN12C [6]): 4.18 µM; TGI (SN12C [6]): > 100 µM; CC50 (SN12C [6]): > 100 µM; growth at 1 µM (SK-MEL-28): 80%; GI50 (UACC-62): 2.92 µM; TGI (UACC-62): 24.4 µM; CC50 (UACC-62): > 100 µM; growth at 0.1 µM (OVCAR-4): 92%; growth at 1 µM (SR): 81% |
